According to ChEMBL document CHEMBL4732257, “The optimization and characterization of functionalized sulfonamides derived from sulfaphenazole against Mycobacterium tuberculosis with reduced CYP 2C9 inhibition” (Bioorg Med Chem Lett, 2021):
Converted amounts (≈) assume the structure as drawn.

What was measured:
[1] = system: Mycobacterium tuberculosis; experiment: Antimycobacterial activity against Mycobacterium tuberculosis H37Rv assessed as bacterial growth inhibition; type: functional
CYP2C9 = CYP2C9 (Homo sapiens, UniProt P11712); experiment: Inhibition of CYP2C9 (unknown origin) at 0.5 uM relative to control; type: ADME
Vero = experiment: Cytotoxicity against African green monkey Vero cells assessed as reduction in cell viability; type: cell-based; conditions: Chlorocebus sabaeus
Outline: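 Vero cells exposed to the compounds; IC50 taken as the concentration inhibiting 50% of cell growth relative to an untreated control.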

Cytochrome P450 2C9 = Cytochrome P450 2C9 (Homo sapiens, UniProt P11712); experiment: Inhibition of CYP2C9 (unknown origin); type: ADME
Cytochrome P450 2C9, sequence (P11712 whole entry): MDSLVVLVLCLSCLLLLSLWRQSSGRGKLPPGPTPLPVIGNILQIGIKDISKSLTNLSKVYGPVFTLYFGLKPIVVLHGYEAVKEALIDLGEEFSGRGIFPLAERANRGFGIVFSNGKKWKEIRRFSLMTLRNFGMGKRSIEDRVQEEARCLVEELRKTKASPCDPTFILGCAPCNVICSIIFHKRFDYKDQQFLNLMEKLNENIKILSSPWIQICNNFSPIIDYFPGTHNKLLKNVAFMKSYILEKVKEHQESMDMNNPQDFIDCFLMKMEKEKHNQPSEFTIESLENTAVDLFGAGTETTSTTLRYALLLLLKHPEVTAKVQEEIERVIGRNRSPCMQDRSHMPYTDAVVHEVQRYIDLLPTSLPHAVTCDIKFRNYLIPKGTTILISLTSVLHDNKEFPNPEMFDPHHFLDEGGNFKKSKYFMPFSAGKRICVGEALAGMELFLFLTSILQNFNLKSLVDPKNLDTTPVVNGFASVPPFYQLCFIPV

CYP2C9, sequence (P11712 whole entry): as above

Row | Structure (SMILES) | MIC90 [1] [µg/mL] | other results
1 | Nc1cccc(S(=O)(=O)Nc2ccnn2-c2ccccc2)c1 | > 32 | 
2 | Nc1ccc(S(=O)(=O)Nc2ccc3scnc3c2)cc1 | > 32 | 
3 | Nc1ccc(S(=O)(=O)Nc2ccnn2-c2cccc(F)c2)cc1 | 7.93 (≈ 23.9 µM) | 
4 | Nc1ccc(S(=O)(=O)Nc2ccnn2-c2ccccc2)cc1 [SULFAPHENAZOLE] | 5.51 (≈ 17.5 µM) | inhibition at 0.5 µM (CYP2C9): 48.3%; IC50 (Vero): > 64 µg/mL
5 | COc1cc(N)ccc1S(=O)(=O)Nc1ccnn1-c1ccccc1 | > 32 | 
6 | Nc1ccc(S(=O)(=O)Nc2nc3ccccc3o2)cc1 | > 32 | 
7 | CN(c1ccnn1-c1ccccc1)S(=O)(=O)c1ccc(N)cc1 | > 32 | 
8 | Nc1ccc(S(=O)(=O)Nc2nc3ccc(-c4ccccc4)cc3s2)cc1 | > 32 | 
9 | O=C(c1ccc(S(=O)(=O)Nc2ccnn2-c2ccccc2)cc1)N1CCSCC1 | > 32 | 
10 | Nc1ccc(S(=O)(=O)Nc2nc3ccccc3s2)cc1 | 14.3 (≈ 46.7 µM) | inhibition at 0.5 µM (CYP2C9): 4.8%
11 | Cc1ccc(C)c(-n2nccc2NS(=O)(=O)c2ccc(N)cc2)c1 | > 32 | 
12 | COc1ccc(-c2ccc3nc(NS(=O)(=O)c4ccc(N)cc4)sc3c2)cc1 | > 32 | 
13 | Cc1cccc(-n2nccc2NS(=O)(=O)c2ccc(N)cc2)c1 | 12.2 (≈ 37.2 µM) | 
14 | Nc1ccc(S(=O)(=O)Nc2ccnn2Cc2ccccc2)cc1 | > 32 | 
15 | Nc1ccc(S(=O)(=O)Nc2ccnn2C2CCCCC2)cc1 | > 32 | 
16 | NNC(=O)c1ccncc1 [ISONIAZID] | 0.02 (≈ 0.146 µM) | 
17 | Nc1ccc(S(=O)(=O)Nc2ccnn2-c2ccccc2)cc1F | > 32 | 
18 | O=S(=O)(Nc1ccnn1-c1ccccc1)c1ccc(N2CCCCC2)cc1 | > 32 | 
19 | COc1ccc(-n2nccc2NS(=O)(=O)c2ccc(N)cc2)cc1 | 5.69 (≈ 16.5 µM) | inhibition at 0.5 µM (CYP2C9): 9.1%; IC50 (Vero): > 64 µg/mL; IC50 (Cytochrome P450 2C9): 11.5 µM
20 | Cc1ccc(-n2nccc2NS(=O)(=O)c2ccc(N)cc2)cc1 | 7.33 (≈ 22.3 µM) | inhibition at 0.5 µM (CYP2C9): 52.3%; IC50 (Vero): > 64 µg/mL

Row | Structure (SMILES) | MIC90 [1] [µg/mL] | other results
21 | Nc1ccc(S(=O)(=O)Nc2ccnn2-c2ccc(-c3ccccc3)cc2)cc1 | > 32 | 
22 | Cc1cc(NS(=O)(=O)c2ccc(N)cc2)n(-c2ccccc2)n1 [SULFAZAMET] | 15.4 (≈ 46.8 µM) | inhibition at 0.5 µM (CYP2C9): 45%
23 | Cc1ccc(-c2ccc(-n3nccc3NS(=O)(=O)c3ccc(N)cc3)cc2)cc1 | 31 (≈ 76.7 µM) | inhibition at 0.5 µM (CYP2C9): 2.2%
24 | Nc1ccc(S(=O)(=O)Nc2sccc2-c2ccccc2)cc1 | > 32 | 
25 | Nc1ccc(S(=O)(=O)Nc2cc(-c3ccccc3)nn2-c2ccccc2)cc1 | > 32 | 
26 | O=C(c1ccc(S(=O)(=O)Nc2ccnn2-c2ccccc2)cc1)N1CCNCC1 | > 32 | 
27 | Nc1ccc(S(=O)(=O)Nc2ccnn2-c2ccc([N+](=O)[O-])cc2)cc1 | 10.3 (≈ 28.7 µM) | 
28 | Nc1ccc(S(=O)(=O)Nc2ccnn2-c2ccc(F)cc2)cc1 | 6.88 (≈ 20.7 µM) | inhibition at 0.5 µM (CYP2C9): 45.7%; IC50 (Vero): > 64 µg/mL
29 | CC(=O)Nc1ccc(S(=O)(=O)Nc2ccnn2-c2ccccc2)cc1 | > 32 | 
30 | O=C(c1ccc(S(=O)(=O)Nc2ccnn2-c2ccccc2)cc1)N1CCCCC1 | 30.1 (≈ 73.4 µM) | inhibition at 0.5 µM (CYP2C9): 0.2%
31 | Nc1ccc(S(=O)(=O)Nc2ccnn2-c2ccc(Br)cc2)cc1 | 14.5 (≈ 37 µM) | 
32 | Nc1ccc(S(=O)(=O)Nc2ccc3cnn(-c4ccccc4)c3c2)cc1 | > 32 | 
33 | Nc1ccc(-c2ccc(S(=O)(=O)Nc3ccnn3-c3ccccc3)cc2)cc1 | > 32 | 
34 | CC(C)(C)c1cc(NS(=O)(=O)c2ccc(N)cc2)n(-c2ccccc2)n1 | > 32 | 
35 | CNc1ccc(S(=O)(=O)Nc2ccnn2-c2ccccc2)cc1 | > 32 | 
36 | CCc1cc(NS(=O)(=O)c2ccc(N)cc2)n(-c2ccccc2)n1 | > 32 | 
37 | Nc1ccc(S(=O)(=O)Nc2ccnn2C2CCCC2)cc1 | > 32 | 
38 | Nc1ccc(S(=O)(=O)Nc2ccnn2-c2ccc(C(F)(F)F)cc2)cc1 | > 32 | 
39 | COc1ccc(-c2ccc(-n3nccc3NS(=O)(=O)c3ccc(N)cc3)cc2)cc1 | > 32 | 
